Test [1] concerns Staphylococcus aureus. The test can be described thus: Induction of drug resistance in methicillin resistant Staphylococcus aureus NRS384 USA300 assessed as fold change in MIC measured after 4 passages by broth microdilution method. Type of test: functional. In outline:
(§1)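 Multi-step resistance in MRSA USA300 over 14 consecutive passages, with rifampicin as the control antibiotic. The MIC was determined by broth microdilution at each passage. Resistance was defined as a greater than four-fold rise over the initial MIC.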
A general note: Broth dilution looks for growth in wells or tubes with falling amounts of substance.

Test [2] has as its system Staphylococcus aureus. Kind of test: Induction of drug resistance in methicillin resistant Staphylococcus aureus NRS384 USA300 assessed as fold change in MIC measured from passage 5 to 14 by broth microdilution method. Type of test: functional. In outline: as §1

Molecules are shown by their SMILES.

Take `CO[C@H]1/C=C/O[C@@]2(C)Oc3c(C)c(O)c4c(O)c(c(/C=N/N5CCN(C)CC5)c(O)c4c3C2=O)NC(=O)/C(C)=C\C=C\[C@H](C)[C@H](O)[C@@H](C)[C@@H](O)[C@@H](C)[C@H](OC(C)=O)[C@@H]1C` [RIFAMPIN]: the entries for the “fold change (FC)” value in test [1] and in test [2] were more than 4 and 15, respectively.

For the origin of these results see ChEMBL document CHEMBL5230171, “Expanding the structure-activity relationships of alkynyl diphenylurea scaffold as promising antibacterial agents” (RSC Med Chem, 2023).
